Source: PubChem (Johns Hopkins Ion Channel Center)
hERG protect – hERG rescue from dofetilide block, primary screen, cell-based, CHO-hERG, FluxOR thallium flux, dofetilide IC70. Voltage-gated inwardly rectifying potassium channel KCNH2 (Homo sapiens), Q12809. hit rate 0.51% among 310,000. activation (rescue from dofetilide block), less the hit threshold, % at 10 µM. dofetilide IC70 present;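 active = activation above the mean of controls blocked by dofetilide plus 5 SD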;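 also: thallium influx through hERG after potassium depolarization seen as dye fluorescence rise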
KCNQ1 pot – potentiators or activators of KCNQ1 channel, primary screen, cell-based, thallium flux, high-throughput; hit rate 0.35% among 310,000; CHO-K1 KCNQ1, thallium flux FluxOR fluorescence; active compounds read high; B-score at 10 µM; AID 2648, 2010; Potassium voltage-gated channel subfamily KQT member 1 (Homo sapiens), P51787;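 active = fluorescence ratio B-score, a plate-corrected score, at least three library SD, with initial intensity B-score within 5 SD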
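assay system = KCNQ1-transfected CHO-K1 cells | medium = assay buffer with matched DMSO | probe or stimulus = depolarizing K+/Tl+ stimulus, K2SO4 and Tl2SO4 each 12.5 mM in 5x stock | dosing = single dose | incubation = dye 90 min, compound 20 min, room temperature | detection = kinetic FluxOR fluorescence, 10 s baseline plus 110 s post-stimulus | evaluation = ratio B score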
KCNQ1 block – inhibitors of human KCNQ1 channel, primary screen, cell-based, thallium flux, high-throughput; AID 2642, 2010; hit rate 1.3% among 310,000; B-score at 10 µM; CHO-K1 KCNQ1, FluxOR thallium flux fluorescence; active compounds read high;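 active = compounds whose thallium flux B-score, printed positive for inhibition, exceeds three library SD while starting fluorescence stays within three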;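 also: channel opened by potassium depolarization with thallium stimulus after 20 min compound exposure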
Kir21 inh – inhibitors of mouse Kir2.1 inward-rectifier potassium channel. HEK293-Kir2.1, FluxOR thallium flux fluorescence; active compounds read low. B-score at 10 µM. hit rate 0.85% among 310,000. AID 1672, 2009;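 active = fluorescence ratio B-score at or below minus 3 SD of library scores, with starting-brightness B-score within 2 SD, cut at about -4.2 in these data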;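 also: channel flux triggered by added potassium and thallium sulfate stimulus; B-score of peak minus minimum fluorescence over baseline after thallium stimulus; more negative B-score means stronger Kir2.1 block with less thallium influx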
KCNK3 inh – human KCNK3 channel inhibitors, primary screen, CHO cells, FluxOR thallium flux, B-score | Potassium channel subfamily K member 3 (Homo sapiens), O14649 | hit rate 0.84% among 340,000 | FluxOR fluorescence; active compounds read low | B-score at 10 µM;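 active = B-score under library mean minus 4 SD, starting fluorescence ratio at most library mean plus 5 SD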;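 also: more negative B-score means stronger inhibition of thallium flux through KCNK3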
KCNK9 block – KCNK9 potassium channel inhibitors, primary screen, HEK293 cells, thallium flux; Potassium channel subfamily K member 9 (Homo sapiens), Q9NPC2; FluxOR thallium flux fluorescence; active compounds read low; B-score at 10 µM; hit rate 1.2% among 310,000; AID 488922, 2010;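 active = ratio B-score over 3 SD below the library mean, with starting fluorescence within 5 SD of its mean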;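 also: negative B-score means less thallium flux so channel inhibition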
KCNK9 block conf – KCNK9 potassium channel inhibitors, confirmation, HEK293 cells, thallium flux, duplicate; AID 492992, 2010; shares compounds with KCNK9 block; hit rate 43% among 4,900; inhibition, % at 10 µM; FluxOR thallium flux fluorescence;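 active = thallium signal inhibited by more than 5 SD of the compound-free buffer control wells, on both duplicate plates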;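 also: 0% = assay buffer control wells without compound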
Kir2-1 spec – mouse Kir2.1 channel inhibition, confirmation, selectivity assay for KCNK9 modulator project, cell-based, HEK293, thallium flux | shares compounds with KCNK9 block | Kir2.1 cells, FluxOR thallium flux fluorescence | inhibition, % at 10 µM | hit rate 4% among 4,900 | AID 492993, 2010;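 active = thallium signal drop more than 5 SD beyond the mean of the no-compound control wells, seen in both duplicate plates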;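 also: signal is fluorescence rise after thallium addition divided by baseline fluorescence; plate controls were assay buffer only for no effect and full block by chlorpromazine control for full effect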
KCNK9 uninduced – thallium flux in non-induced HEK293 cells, confirmation, counter-screen for KCNK9 inhibitor project, cell-based, second counter screen, non-induced KCNK9-HEK293. AID 492997, 2010. inhibition, % at 10 µM. hit rate 40% among 4,900. FluxOR thallium flux. shares compounds with KCNK9 block;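 active = thallium signal drop beyond 5 SD of the untreated control mean, on both duplicate plates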;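 also: plate controls were buffer only IC0 wells for no effect and SID17386958 at its maximal inhibitory level for full effect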
KCNK3 confirm – retest of human KCNK3 channel inhibitors, confirmation, CHO cells, FluxOR thallium flux, triplicate; ratio percent of control, % at 10 µM; hit rate 99% among 2,400; shares compounds with KCNK3 inh; AID 651638, 2012; FluxOR fluorescence; 0% buffer, 100% carvedilol maximal block;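 active = ratio percent of control, averaged over triplicates, above buffer control mean plus 5 SD, cut at about 64% in these data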;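 also: ratio is the fluorescence rise from min to max over baseline after thallium stimulus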
KCNK3 noninduced – thallium flux inhibition in non-induced cells, primary screen, counter-screen for KCNK3 inhibitor project, cell-based, non-induced KCNK3 line, FluxOR thallium, triplicate. hit rate 40% among 2,400. shares compounds with KCNK3 inh. non-induced KCNK3 parental cells; active compounds read low. thallium flux ratio (lower = more inhibition) at 10 µM;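 active = thallium flux ratio, averaged over three wells, more than 5 SD below the buffer control mean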;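 also: host cells are CHO cells without KCNK3 induction; ratio is peak minus trough fluorescence over baseline then normalized to buffer controls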
Numbers without * were called inactive; i = inactive; x = not tested or not shown. Compounds with a hit are over-represented: about 3.8% of the library has one in this group of screens.

SMILES	hERG protect	KCNQ1 pot	KCNQ1 block	Kir21 inh	KCNK3 inh	KCNK9 block	KCNK9 block conf	Kir2-1 spec	KCNK9 uninduced	KCNK3 confirm	KCNK3 noninduced
CCC(C)(C(=O)NC1CCCC1)N(C(=O)CC1NC(=O)NC1=O)c1c(C)n(C)n(-c2ccccc2)c1=O (stereo not given)	1.2	i	i	1.12	i	i	x	x	x	x	x
Cn1c(CN2CCOCC2)nc2cc(NC(=O)COc3ccc([N+](=O)[O-])cc3)ccc21	-8.3	i	i	-1.12	i	i	x	x	x	x	x
O=S(=O)(Nc1cccc2ccccc12)c1ccccc1	-10.3	i	i	-0.15	i	i	x	x	x	x	x
C=CCSc1nc(N)c(C(=O)Nc2ccccc2OC)cc1C(=O)Nc1ccccc1	-9.3	i	i	0.43	-11*	-8.7*	27.0%*	i	i	107.3*	i
CCC1CN(C(=O)NCc2cccc(OC)c2)c2ccccc2O1 (stereo not given)	-1.6	i	i	-0.72	i	i	i	i	i	x	x
CCCCNC(=O)c1onc(CSc2cc(C)cc(C)c2)c1C(=O)NCCCC	-7.3	i	i	0.41	i	i	i	i	i	x	x
COc1cc(/C=C2\C(=N)N3N=C(S(C)(=O)=O)SC3=NC2=O)cc(OC)c1OCCOc1ccc(C)cc1	-33.2	i	i	-0.23	-12.1*	i	i	i	i	99.0*	0.136*
CC(C)(C)n1nnnc1C(c1cccs1)N(Cc1ccccc1)Cc1ccco1 (stereo not given)	-18.0	i	9*	-0.81	-11.8*	-18.7*	66.0%*	i	46.5%*	112.7*	0.149*
CC(C)C(c1nnnn1C(C)(C)C)N1CCN(c2cccc(Cl)c2)CC1 (stereo not given)	-7.0	i	i	-0.04	-10*	-12*	58.5%*	i	36.5%*	126.0*	0.151*
CN(c1ccccc1)c1nc2ccsc2c(=O)s1	-0.7	i	i	-0.56	i	i	i	i	i	x	x
Cc1ccc(N(CC(=O)NCc2ccco2)C(=O)CCC(=O)Nc2nccs2)c(C)c1	-9.3	i	i	0.77	i	i	x	x	x	x	x
CCOc1ccccc1NC(=O)C(OC(=O)c1ccc(NC(=O)CC#N)cc1)c1ccccc1 (stereo not given)	-26.2	i	8*	1.86	-10.2*	i	x	x	x	124.7*	0.134*
CC(C)(C)n1nnnc1C(c1ccccn1)N(Cc1ccccc1)Cc1ccc(Cl)cc1 (stereo not given)	-0.2	i	i	0.96	-9.22*	-16.2*	59.5%*	i	46.5%*	99.7*	0.15*
